Data from ChEMBL document CHEMBL1687725, “Pharmacokinetics and safety of caspofungin in older infants and toddlers” (Antimicrob Agents Chemother, 2009).

Experiments:
[1] = Cmax in plasma of adult human at 50 mg, iv dosed once daily measured on day 1 post dose; format: ADME, organism-based; set-up: dose 50 mg, route intravenous
[2] = AUC (0 to 24 hrs) in adult human at 50 mg, iv dosed once daily measured on day 1 post dose; format: ADME, organism-based; set-up: time < 24 hr, dose 50 mg, route intravenous; details: plasma
Homo sapiens [3] = assay: Clearance in 3-24 months old infants/toddlers at 50 mg/m'2, iv dosed once daily measured on day 1 post dose; format: ADME, organism-based; details: in vivo
[4] = AUC (0 to 24 hrs) in 12 […] old infants/toddlers measured on day 1 post dose; format: ADME, organism-based; set-up: time < 24 hr; details: human, plasma
[5] = AUC (0 to 24 hrs) in 10 […] old infants/toddlers measured on day 1 post dose; format: ADME, organism-based; set-up: time < 24 hr; details: human, plasma
Homo sapiens [6] = species: Homo sapiens; assay: Clearance in 17 […] old infants/toddlers measured on day 1 post dose; format: ADME, organism-based; details: in vivo
[7] = AUC (0 to 24 hrs) in 20 […] old infants/toddlers measured on day 1 post dose; format: ADME, organism-based; set-up: time < 24 hr; details: human, plasma
[8] = Cmax in plasma of in 10 […] old infants/toddlers measured on day 1 post dose; format: ADME, organism-based; details: human
[9] = AUC (0 to 24 hrs) in adult human at 70 mg, iv dosed once daily measured on day 3 to 14 post dose; format: ADME, organism-based; set-up: dose 70 mg, time < 24 hr, route intravenous; details: plasma
Homo sapiens [10] = assay: Clearance in 2-11 years old children at 50 mg/m'2, iv dosed once daily measured on day 1 post dose; format: ADME, organism-based; details: in vivo
[11] = AUC (0 to 24 hrs) in 2-11 years old children at 50 mg/m'2, iv dosed once daily measured on day 1 post dose; format: ADME, organism-based; set-up: time < 24 hr, route intravenous; details: human, plasma
[12] = AUC (0 to 24 hrs) in 12-17 years old adolescents at 50 mg/m'2, iv dosed once daily measured on day 1 post dose; format: ADME, organism-based; set-up: time < 24 hr, route intravenous; details: human, plasma
Homo sapiens [13] = assay: Cmin in plasma of 2-11 years old children at 50 mg/m'2, iv dosed once daily measured on day 1 post dose; format: ADME, organism-based; details: in vivo
[14] = AUC (0 to 24 hrs) in 17 […] old infants/toddlers measured on day 1 post dose; format: ADME, organism-based; set-up: time < 24 hr; details: human, plasma
[15] = Cmax in plasma of 2-11 years old children at 50 mg/m'2, iv dosed once daily measured on day 1 post dose; format: ADME, organism-based; set-up: route intravenous; details: human
[16] = Cmax in plasma of 12-17 years old adolescents at 50 mg/m'2, iv dosed once daily measured on day 1 post dose; format: ADME, organism-based; set-up: route intravenous; details: human
[17] = Cmax in plasma in infants/toddlers measured on day 1 post dose; details: human
[18] = AUC (0 to 24 hrs) in 3-24 months old infants/toddlers at 50 mg/m'2, iv dosed once daily measured on day 4 post dose; format: ADME, organism-based; set-up: time < 24 hr, route intravenous; details: human, plasma
[19] = AUC (0 to 24 hrs) in adult human at 70 mg, iv dosed once daily measured on day 1 post dose; format: ADME, organism-based; set-up: dose 70 mg, time < 24 hr, route intravenous; details: plasma
Homo sapiens [20] = assay: Clearance in adult human at 50 mg, iv dosed once daily measured on day 1 post dose; format: ADME, organism-based; details: in vivo
[21] = AUC (0 to 24 hrs) in 2-11 years old children at 50 mg/m'2, iv dosed once daily measured on day 4 post dose; format: ADME, organism-based; set-up: time < 24 hr, route intravenous; details: human, plasma
[22] = AUC (0 to 24 hrs) in 20 […] old infants/toddlers measured on day 4 post dose; format: ADME, organism-based; set-up: time < 24 hr; details: human, plasma
Homo sapiens [23] = species: Homo sapiens; assay: Clearance in infants/toddlers measured on day 1 post dose; details: in vivo
[24] = Cmax in plasma of adult human at 70 mg, iv dosed once daily measured on day 1 post dose; format: ADME, organism-based; set-up: dose 70 mg, route intravenous
[25] = Cmax in plasma of 3-24 months old infants/toddlers at 50 mg/m'2, iv dosed once daily measured on day 1 post dose; format: ADME, organism-based; set-up: route intravenous; details: human
[26] = AUC (0 to 24 hrs) in 10 […] old infants/toddlers measured on day 4 post dose; format: ADME, organism-based; set-up: time < 24 hr; details: human, plasma
[27] = Cmax in plasma of in 10 years old infants/toddlers measured on day 4 post dose; format: ADME, organism-based; details: human
[28] = Cmax in plasma of in 17 […] old infants/toddlers measured on day 1 post dose; format: ADME, organism-based; details: human
[29] = AUC (0 to 24 hrs) in 12 […] old infants/toddlers measured on day 4 post dose; format: ADME, organism-based; set-up: time < 24 hr; details: human, plasma
[30] = AUC (0 to 24 hrs) in infants/toddlers measured on day 1 post dose; details: human, plasma
[31] = Cmax in plasma of 2-11 years old children at 50 mg/m'2, iv dosed once daily measured on day 4 post dose; format: ADME, organism-based; set-up: route intravenous; details: human
[32] = AUC (0 to 24 hrs) in 3-24 months old infants/toddlers at 50 mg/m'2, iv dosed once daily measured on day 1 post dose; format: ADME, organism-based; set-up: time < 24 hr, route intravenous; details: human, plasma
Homo sapiens [33] = species: Homo sapiens; assay: (§1) Cmax in plasma of in 12 […] old infants/toddlers measured on day 4 post dose; format: ADME, organism-based; details: in vivo
[34] = as §1; format: ADME, organism-based; details: human, plasma
[35] = Cmax in plasma of adult human at 50 mg, iv dosed once daily measured on day 3 to 14 post dose; format: ADME, organism-based; set-up: dose 50 mg, route intravenous
[36] = Cmax in plasma of in 17 years old infants/toddlers measured on day 4 post dose; format: ADME, organism-based; details: human
[37] = Cmax in plasma of in 13 […] old infants/toddlers measured on day 1 post dose; format: ADME, organism-based; details: human
[38] = Cmax in plasma of in 3 to 24 months old infants/toddlers measured on day 4 post dose; details: human
[39] = AUC (0 to 24 hrs) in infants/toddlers measured on day 4 post dose; details: human, plasma
[40] = AUC (0 to 24 hrs) in adult human at 50 mg, iv dosed once daily measured on day 3 to 14 post dose; format: ADME, organism-based; set-up: dose 50 mg, time < 24 hr, route intravenous; details: plasma
Homo sapiens [41] = species: Homo sapiens; assay: Clearance in 12 […] old infants/toddlers measured on day 1 post dose; format: ADME, organism-based; details: in vivo
[42] = Cmax in plasma of 3-24 months old infants/toddlers at 50 mg/m'2, iv dosed once daily measured on day 4 post dose; format: ADME, organism-based; set-up: route intravenous; details: human
[43] = Cmax in plasma of in 20 […] old infants/toddlers measured on day 4 post dose; format: ADME, organism-based; details: human
How it was run: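 Infants/toddlers (10 to 24 months) with fever and neutropenia received caspofungin 50 mg/m2 once daily as a 1-h infusion. C1 is the observed plasma concentration at the end of the first (day 1) or fourth (day 4) infusion, sampled from 20 min before to 30 min after the end of infusion. Caspofungin was measured by HPLC with fluorescence detection.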

[44] = Cmax in plasma of adult human at 70 mg, iv dosed once daily measured on day 3 to 14 post dose; format: ADME, organism-based; set-up: dose 70 mg, route intravenous
Homo sapiens [45] = assay: Clearance in 12-17 years old adolescents at 50 mg/m'2, iv dosed once daily measured on day 1 post dose; format: ADME, organism-based; details: in vivo
[46] = AUC (0 to 24 hrs) in 12-17 years old adolescents at 50 mg/m'2, iv dosed once daily measured on day 4 post dose; format: ADME, organism-based; set-up: time < 24 hr, route intravenous; details: human, plasma
[47] = Cmax in plasma of in […] infants/toddlers measured on day 1 post dose; format: ADME, organism-based; details: human
Homo sapiens [48] = species: Homo sapiens; assay: Clearance in 3 to 24 months old infants/toddlers measured on day 1 post dose; details: in vivo
Homo sapiens [49] = species: Homo sapiens; assay: Clearance in 10 […] old infants/toddlers measured on day 1 post dose; format: ADME, organism-based; details: in vivo
[50] = AUC (0 to 24 hrs) in 17 […] old infants/toddlers measured on day 4 post dose; format: ADME, organism-based; set-up: time < 24 hr; details: human, plasma
[51] = Cmax in plasma of in 12 […] old infants/toddlers measured on day 1 post dose; format: ADME, organism-based; details: human
Homo sapiens [52] = assay: Clearance in adult human at 70 mg, iv dosed once daily measured on day 1 post dose; format: ADME, organism-based; details: in vivo
[53] = Cmax in plasma of 12-17 years old adolescents at 50 mg/m'2, iv dosed once daily measured on day 4 post dose; format: ADME, organism-based; set-up: route intravenous; details: human
[54] = Cmax in plasma in infants/toddlers measured on day 4 post dose; details: human
[55] = AUC (0 to 24 hrs) in 13 […] old infants/toddlers measured on day 4 post dose; format: ADME, organism-based; set-up: time < 24 hr; details: human, plasma

- Cmax [1]: 7670 ng/mL
- AUC(0-t) at 24 h [2]: 70600 ng·h/mL
- CL (Homo sapiens [3]): 6.05 ml/min/m2
- AUC(0-t) at 24 h [4]: 109 µg·h/mL
- AUC(0-t) at 24 h [5]: 160 µg·h/mL
- CL (Homo sapiens [6]): 4.94 ml/min/m2
- AUC(0-t) at 24 h [7]: 97400 ng·h/mL
- Cmax [8]: 14500 ng/mL
- AUC at 24 h [9]: 154 µg·h/mL
- CL (Homo sapiens [10]): 7.78 ml/min/m2
- AUC(0-t) at 24 h [11]: 96400 ng·h/mL
- AUC(0-t) at 24 h [12]: 77600 ng·h/mL
- Cmin (Homo sapiens [13]): 1.09 µg/mL
- AUC(0-t) at 24 h [14]: 102 µg·h/mL
- Cmax [15]: 14000 ng/mL
- Cmax [16]: 8950 ng/mL
- Cmax [17]: 21500 ng/mL
- AUC at 24 h [18]: 130 µg·h/mL
- AUC(0-t) at 24 h [19]: 97100 ng·h/mL
- CL (Homo sapiens [20]): 6.07 ml/min/m2
- AUC at 24 h [21]: 115 µg·h/mL
- AUC at 24 h [22]: 122 µg·h/mL
- CL (Homo sapiens [23]): 6.82 ml/min/m2
- Cmax [24]: 10000 ng/mL
- Cmax [25]: 17500 ng/mL
- AUC at 24 h [26]: 114 µg·h/mL
- Cmax [27]: 15200 ng/mL
- Cmax [28]: 13900 ng/mL
- AUC at 24 h [29]: 122 µg·h/mL
- AUC(0-t) at 24 h [30]: 120 µg·h/mL
- Cmax [31]: 15600 ng/mL
- AUC(0-t) at 24 h [32]: 120 µg·h/mL
- Cmax (Homo sapiens [33]): 17.96 µg/mL
- Cmax [34]: 15900 ng/mL
- Cmax [35]: 9390 ng/mL
- Cmax [36]: 16400 ng/mL
- Cmax [37]: 15800 ng/mL
- Cmax [38]: 16900 ng/mL
- AUC at 24 h [39]: 171 µg·h/mL
- AUC at 24 h [40]: 103 µg·h/mL
- CL (Homo sapiens [41]): 6.44 ml/min/m2
- Cmax [42]: 17200 ng/mL
- Cmax [43]: 12100 ng/mL
- Cmax [44]: 13300 ng/mL
- CL (Homo sapiens [45]): 6.3 ml/min/m2
- AUC at 24 h [46]: 117 µg·h/mL
- Cmax [47]: 13000 ng/mL
- CL (Homo sapiens [48]): 5.98 ml/min/m2
- CL (Homo sapiens [49]): 4.37 ml/min/m2
- AUC at 24 h [50]: 135 µg·h/mL
- Cmax [51]: 17500 ng/mL
- CL (Homo sapiens [52]): 5.2 ml/min/m2
- Cmax [53]: 12900 ng/mL
- Cmax [54]: 21300 ng/mL
- AUC at 24 h [55]: 121 µg·h/mL
Structure (SMILES): CC[C@H](C)C[C@H](C)CCCCCCCCC(=O)N[C@H]1C[C@@H](O)[C@@H](NCCN)NC(=O)[C@@H]2[C@@H](O)CCN2C(=O)[C@H]([C@H](O)CCN)NC(=O)[C@H]([C@H](O)[C@@H](O)c2ccc(O)cc2)NC(=O)[C@@H]2C[C@@H](O)CN2C(=O)[C@H]([C@@H](C)O)NC1=O [CASPOFUNGIN]
